How the values were obtained:
CYP2J2 [1] = molecular target: T1, CYP2J2 (Homo sapiens, UniProt P51589); experiment: Chemical inhibition of M1 formation by recombinant CYP2J2; format: biochemical
T1 sequence (P51589 1-502): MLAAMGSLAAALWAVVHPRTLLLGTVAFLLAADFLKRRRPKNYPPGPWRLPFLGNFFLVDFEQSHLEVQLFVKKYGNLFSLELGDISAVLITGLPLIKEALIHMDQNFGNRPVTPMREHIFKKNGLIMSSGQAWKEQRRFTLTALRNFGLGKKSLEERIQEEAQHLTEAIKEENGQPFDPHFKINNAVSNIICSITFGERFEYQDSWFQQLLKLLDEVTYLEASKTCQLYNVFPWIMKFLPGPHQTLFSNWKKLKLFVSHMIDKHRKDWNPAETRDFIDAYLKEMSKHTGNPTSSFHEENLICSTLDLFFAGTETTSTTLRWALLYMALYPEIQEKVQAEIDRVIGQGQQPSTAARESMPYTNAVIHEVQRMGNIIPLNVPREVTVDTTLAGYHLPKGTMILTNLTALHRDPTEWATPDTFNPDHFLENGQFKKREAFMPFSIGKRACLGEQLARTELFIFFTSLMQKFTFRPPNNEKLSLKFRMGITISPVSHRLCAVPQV

[2] = test system: M1 formation by human liver microsomes; experiment: Chemical inhibition of M1 formation by HLMs; format: biochemical
recombinant CYP4F3B = molecular target: T2, recombinant CYP4F3B (Homo sapiens, UniProt Q08477); experiment: Chemical inhibition of M1 formation by recombinant CYP4F3B; format: biochemical
T2 sequence (Q08477 1-520 isoform Q08477-2): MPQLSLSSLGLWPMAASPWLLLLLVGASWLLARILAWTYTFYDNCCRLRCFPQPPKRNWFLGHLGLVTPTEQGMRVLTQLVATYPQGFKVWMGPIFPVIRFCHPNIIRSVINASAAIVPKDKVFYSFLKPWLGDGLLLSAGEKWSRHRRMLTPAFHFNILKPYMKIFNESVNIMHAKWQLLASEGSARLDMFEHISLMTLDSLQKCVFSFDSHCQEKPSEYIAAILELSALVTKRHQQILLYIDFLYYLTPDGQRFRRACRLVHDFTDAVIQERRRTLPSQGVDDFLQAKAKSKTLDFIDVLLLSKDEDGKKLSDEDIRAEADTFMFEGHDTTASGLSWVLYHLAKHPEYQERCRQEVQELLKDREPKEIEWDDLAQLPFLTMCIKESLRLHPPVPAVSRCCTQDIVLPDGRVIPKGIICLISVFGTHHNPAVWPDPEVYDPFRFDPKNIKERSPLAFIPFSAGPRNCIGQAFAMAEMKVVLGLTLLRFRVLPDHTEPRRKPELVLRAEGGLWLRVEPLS

recombinant CYP4F2 = molecular target: T3, recombinant CYP4F2 (Homo sapiens, UniProt P78329); experiment: Chemical inhibition of M1 formation by recombinant CYP4F2; format: biochemical
T3 sequence (P78329 5-520): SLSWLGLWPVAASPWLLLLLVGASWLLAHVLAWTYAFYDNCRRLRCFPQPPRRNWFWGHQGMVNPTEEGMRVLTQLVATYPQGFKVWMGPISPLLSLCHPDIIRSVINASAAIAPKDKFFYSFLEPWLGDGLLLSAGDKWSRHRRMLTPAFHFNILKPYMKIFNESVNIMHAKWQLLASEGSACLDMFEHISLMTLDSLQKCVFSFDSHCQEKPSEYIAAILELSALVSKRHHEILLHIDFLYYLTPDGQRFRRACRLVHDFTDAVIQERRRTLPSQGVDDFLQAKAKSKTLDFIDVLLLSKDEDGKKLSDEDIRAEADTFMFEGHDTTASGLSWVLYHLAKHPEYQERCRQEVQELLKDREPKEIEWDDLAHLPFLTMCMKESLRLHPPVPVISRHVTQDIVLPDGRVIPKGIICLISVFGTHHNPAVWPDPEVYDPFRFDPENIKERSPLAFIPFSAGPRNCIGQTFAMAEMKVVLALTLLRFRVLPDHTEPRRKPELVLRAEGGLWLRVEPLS

[3] = Incubation of DB289 with pooled human liver microsomes; format: in vitro ADME; conditions: 15 μM DB289, 0.2 mg/ml HLMs, 0-120 min
Outline: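 Pooled liver microsomes (50 donors, mixed gender) at 0.2 mg/ml with 15 μM substrate in a 1 ml mix, equilibrated 5 min at 37°C, then started with NADPH. Aliquots taken at 0, 5, 15, 30 and 120 min into ice-cold acetonitrile. LC/UV at 359 nm against an external 0.1–15 μM calibration; metabolites identified by retention time versus synthetic standards. Single determination; controls lacked NADPH, protein or substrate.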

[4] = HLMs, ref Zimmerlin and Patten (2000), cited from earlier work
CYP2J2 [5] = conditions: ref Hashizume et al. (2002); cited from earlier work
[6] = 0.2 μM and 1 μM, 10 pmol/ml P450, 3 μM DB289
[7] = read-out: inhibition of M1 formation
[8] = 100 μM inhibitor, 10 pmol/ml P450, 3 μM DB289

Q: What does the source list for `C#CCCCCCCCCCCCCCCCC(=O)O` [17-ODYA, 17-Octadecynoic acid]?
A: activation of M1 formation at low concentrations (CYP2J2 [1]; [6]): activation was not observed; inhibition of M1 formation ([2]; 1 μM inhibitor, 15 min preincubation, 0.2 mg/ml HLM, 3 μM DB289): 39%; inhibition of M1 formation ([2]; 10 μM inhibitor, 15 min preincubation, 0.2 mg/ml HLM, 3 μM DB289): 84%; activation of M1 formation at low concentrations (recombinant CYP4F3B; [6]): appeared to activate; activation of M1 formation at low concentrations (recombinant CYP4F2; [6]): activation was not observed

Q: For `Nn1nnc2ccccc21` [ABT, 1-aminobenzotriazole], which “inhibition of M1 formation relative to control” value ([2]; 100 μM inhibitor, 15 min preincubation, 0.2 mg/ml HLM, 3 μM DB289, 5 min) is on record?
A: The value was 86%.

Q: For `N=C(N)c1ccc(-c2ccc(-c3ccc(C(=N)N)cc3)o2)cc1` [DB75, 2,5-bis(4-amidinophenyl) furan], which “concentration of metabolite formed from DB289” value [3] is on record?
A: Its value is “below the lower level of quantification”.

Q: What does the source list for `CCCCCCCCc1ccc(CCC(N)(CO)CO)cc1` [FTY720, 2-amino-2-[2-(4-octylphenyl)ethyl]-1,3-propanediol]?
A: Vmax of ω-hydroxylation [4]: 1850 pmol/min/mg protein; Km ([4]; read-out: apparent Km of ω-hydroxylation): 180 µM

Q: Which “inhibition of M1 formation” value ([2]; 0.1 μM inhibitor, 0.2 mg/ml HLM, 3 μM DB289) does the source give for `CCCCc1ccc(N=CNO)c(C)c1` [HET0016, N-hydroxy-N′-(4-n-butyl-2-methylphenyl)formamidine] here?
A: Its value is 78%.

Q: And the “inhibition of M1 formation” value ([2]; 0.5 μM inhibitor, 0.2 mg/ml HLM, 3 μM DB289)?
A: Its value is 95%.

Q: What about the inhibition at 0.02 µM (recombinant CYP4F3B; [7]) of the same compound?
A: Its inhibition at 0.02 µM is 79%.

Q: What about the inhibition at 0.02 µM (recombinant CYP4F2; [7]) of the same compound?
A: The inhibition at 0.02 µM was 82%.

Q: With `CCCCC/C=C\C/C=C\C/C=C\C/C=C\CCCC(=O)O` [arachidonic acid] as the compound, how does the “inhibition of M1 formation” value ([2]; 500 μM inhibitor, 0.2 mg/ml HLM, 3 μM DB289) read?
A: The value was 60%.

Q: And the “inhibition of M1 formation” value ([2]; inhibitor up to 100 μM, 0.2 mg/ml HLM, 3 μM DB289)?
A: Its value is “no effect”.

Q: And the “inhibition of M1 formation” value (recombinant CYP4F3B; [8])?
A: Its value is “potently inhibited”.

Q: What about the “inhibition of M1 formation” value (recombinant CYP4F2; [8]) of the same compound?
A: Its value is “potently inhibited”.

Q: For `CC(C)(C)c1ccc(C(=O)CCCN2CCC(OC(c3ccccc3)c3ccccc3)CC2)cc1` [ebastine], which Km (CYP2J2 [5]) is on record?
A: The Km was 1.3 µM.

Q: With `CC(=O)N1CCN(c2ccc(OCC3COC(Cn4ccnc4)(c4ccc(Cl)cc4Cl)O3)cc2)CC1` (stereo not shown) [ketoconazole] as the compound, how does the inhibition at 5 min, 3 μM (CYP2J2 [1]; human, recombinant CYP2J2, pH 7.4, probe DB289 (3 μM), conversion to M1) read?
A: The inhibition at 5 min, 3 μM was 93%.

Q: And the “inhibition of M1 formation” value ([2]; 3 μM inhibitor, 0.2 mg/ml HLM, 3 μM DB289, 5 min, Fig. 4)?
A: Its value is 61%.

Q: And the “inhibition of M1 formation” value ([2]; 3 μM inhibitor, 0.2 mg/ml pooled HLMs (different lot), 3 μM DB289, 5 min, Fig. 8)?
A: Its value is ~43%.

Q: And the “inhibition of M1 formation” value (recombinant CYP4F3B; 3 μM inhibitor, 10 pmol/ml P450, 3 μM DB289, 15 min)?
A: The value was “no effect”.

Q: And the inhibition at 3 µM (recombinant CYP4F2; [7])?
A: Its inhibition at 3 µM is 87%.

Q: Which “inhibition of M1 formation” value ([2]; 50 or 100 μM inhibitor, 0.2 mg/ml HLM, 3 μM DB289) does the source give for `CO[C@H]1C[C@H](O[C@H]2[C@H](C)[C@@H](O[C@@H]3O[C@H](C)C[C@H](N(C)C)[C@H]3OC(C)=O)[C@@H](C)C[C@@]3(CO3)C(=O)[C@H](C)[C@@H](OC(C)=O)[C@@H](C)[C@@H](C)OC(=O)[C@@H]2C)O[C@@H](C)[C@@H]1OC(C)=O` [troleandomycin] here?
A: Its value is “did not inhibit”.

Q: For `O=c1cc(-c2ccccc2)oc2c1ccc1ccccc12` [α-naphthoflavone], which “inhibition of M1 formation” value ([2]; 1 μM inhibitor, 0.2 mg/ml HLM, 3 μM DB289, 5 min) is on record?
A: The value was “negligible inhibition”.

— PMC2077835 (Drug metabolism and disposition: the biological fate of …, 2006)
